Experiments:
[1] = Antiproliferative activity against human HMC 1.1 cells harboring KIT V560G mutant assessed as inhibition of cell proliferation measured after 72 hrs by MTS assay; format: functional, cell-based; details: HMC-1.1, 72 h
A-431 = test: Cytotoxicity against human A-431 cells expressing EGFR assessed as reduction in cell viability incubated for 72 hrs by MTT assay; format: functional, cell-based; details: A-431, 72 h
[2] = molecular target: Tyrosine-protein kinase JAK2 (Homo sapiens, UniProt O60674); test: Inhibition of recombinant human JAK2 JH1 domain expressed in baculovirus infected insect cells using poly-Glu-Tyr (51 to 68 residues) as substrate incubated for 1 hr in presence of ATP by ADP-Glo assay
[3] = Potency index, ratio of erlotinib IC50 to test compound IC50 human A549 cells expressing EGFR assessed as reduction in cell viability incubated for 72 hrs by MTT assay; format: functional
[4] = molecular target: T1, Epidermal growth factor receptor (Homo sapiens, UniProt P00533); test: Inhibition of human EGFR TK domain expressed in Escherichia coli BL21 (DE3) pLysS using poly-Glu-Tyr (51 to 68 residues) as substrate incubated for 1 hr by ADP-Glo assay
A549 = test: Cytotoxicity against human A549 cells expressing EGFR assessed as reduction in cell viability incubated for 72 hrs by MTT assay; format: functional, cell-based; details: A549, 72 h
Vero = test: Cytotoxicity against African green monkey Vero cells assessed as reduction in cell viability incubated for 72 hrs by MTT assay; details: Chlorocebus sabaeus
HEL 92.1.7 = test: Cytotoxicity against human HEL 92.1.7 cells expressing JAK2 assessed as reduction in cell viability incubated for 72 hrs by presto blue reagent assay; format: functional, cell-based; details: HEL 92.1.7, 72 h
TF-1 = test: Cytotoxicity against human TF-1 cells expressing JAK2 assessed as reduction in cell viability incubated for 72 hrs by presto blue reagent assay; format: functional, cell-based; details: TF-1, 72 h
[5] = Potency index, ratio of ruxolitinib IC50 to test compound IC50 for human HEL 92.1.7 cells expressing JAK2 assessed as reduction in cell viability incubated for 72 hrs by presto blue reagent assay; format: functional
[6] = molecular target: T1, Epidermal growth factor receptor; test: Inhibition of EGFR (unknown origin)
Method in brief: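 ADP-Glo luminescent kinase assay in 40 mM Tris–HCl pH 7.5, 20 mM MgCl2, 0.1 mg/mL BSA. EGFR added at 1.25 ng/μL with inhibitor, then a mix of 5 μM ATP and 2.5 μM poly(Glu-Tyr); reaction run 1 h at room temperature. ADP-Glo reagent added for 40 min, then detection reagent for 30 min. Run in triplicate; % inhibition calculated against a no-inhibitor control.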

T1 sequence (P00533 whole entry, the tested form may be a part): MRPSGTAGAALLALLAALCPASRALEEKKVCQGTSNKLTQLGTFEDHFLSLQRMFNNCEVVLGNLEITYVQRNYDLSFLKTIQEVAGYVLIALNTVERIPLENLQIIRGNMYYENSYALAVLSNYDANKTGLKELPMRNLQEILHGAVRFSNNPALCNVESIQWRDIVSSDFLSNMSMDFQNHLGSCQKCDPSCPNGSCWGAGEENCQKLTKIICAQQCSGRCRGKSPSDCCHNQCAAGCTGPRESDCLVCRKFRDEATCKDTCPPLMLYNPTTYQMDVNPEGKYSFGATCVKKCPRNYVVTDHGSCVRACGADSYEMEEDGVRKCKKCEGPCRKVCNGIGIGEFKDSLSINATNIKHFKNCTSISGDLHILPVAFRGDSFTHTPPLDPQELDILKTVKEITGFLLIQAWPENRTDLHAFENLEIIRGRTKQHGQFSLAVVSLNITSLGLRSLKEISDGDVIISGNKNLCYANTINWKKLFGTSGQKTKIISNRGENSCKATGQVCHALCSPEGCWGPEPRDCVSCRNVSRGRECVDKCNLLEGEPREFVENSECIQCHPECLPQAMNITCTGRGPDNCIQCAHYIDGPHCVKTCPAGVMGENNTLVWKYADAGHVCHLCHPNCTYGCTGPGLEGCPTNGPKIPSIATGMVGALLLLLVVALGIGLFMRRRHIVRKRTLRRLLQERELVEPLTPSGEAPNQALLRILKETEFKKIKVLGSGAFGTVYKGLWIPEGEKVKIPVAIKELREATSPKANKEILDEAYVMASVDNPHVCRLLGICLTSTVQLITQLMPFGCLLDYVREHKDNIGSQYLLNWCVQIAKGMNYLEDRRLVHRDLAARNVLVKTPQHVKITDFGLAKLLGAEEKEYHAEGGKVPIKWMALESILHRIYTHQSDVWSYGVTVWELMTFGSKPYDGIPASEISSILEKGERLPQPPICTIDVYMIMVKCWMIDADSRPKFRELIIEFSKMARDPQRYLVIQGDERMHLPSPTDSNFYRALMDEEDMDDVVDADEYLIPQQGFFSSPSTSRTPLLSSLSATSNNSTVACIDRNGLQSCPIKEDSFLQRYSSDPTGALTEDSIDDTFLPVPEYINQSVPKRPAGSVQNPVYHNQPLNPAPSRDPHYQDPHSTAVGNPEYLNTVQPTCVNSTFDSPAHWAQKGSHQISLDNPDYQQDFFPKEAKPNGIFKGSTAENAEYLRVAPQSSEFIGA
Sequence of Tyrosine-protein kinase JAK2 (O60674 whole entry, the tested form may be a part): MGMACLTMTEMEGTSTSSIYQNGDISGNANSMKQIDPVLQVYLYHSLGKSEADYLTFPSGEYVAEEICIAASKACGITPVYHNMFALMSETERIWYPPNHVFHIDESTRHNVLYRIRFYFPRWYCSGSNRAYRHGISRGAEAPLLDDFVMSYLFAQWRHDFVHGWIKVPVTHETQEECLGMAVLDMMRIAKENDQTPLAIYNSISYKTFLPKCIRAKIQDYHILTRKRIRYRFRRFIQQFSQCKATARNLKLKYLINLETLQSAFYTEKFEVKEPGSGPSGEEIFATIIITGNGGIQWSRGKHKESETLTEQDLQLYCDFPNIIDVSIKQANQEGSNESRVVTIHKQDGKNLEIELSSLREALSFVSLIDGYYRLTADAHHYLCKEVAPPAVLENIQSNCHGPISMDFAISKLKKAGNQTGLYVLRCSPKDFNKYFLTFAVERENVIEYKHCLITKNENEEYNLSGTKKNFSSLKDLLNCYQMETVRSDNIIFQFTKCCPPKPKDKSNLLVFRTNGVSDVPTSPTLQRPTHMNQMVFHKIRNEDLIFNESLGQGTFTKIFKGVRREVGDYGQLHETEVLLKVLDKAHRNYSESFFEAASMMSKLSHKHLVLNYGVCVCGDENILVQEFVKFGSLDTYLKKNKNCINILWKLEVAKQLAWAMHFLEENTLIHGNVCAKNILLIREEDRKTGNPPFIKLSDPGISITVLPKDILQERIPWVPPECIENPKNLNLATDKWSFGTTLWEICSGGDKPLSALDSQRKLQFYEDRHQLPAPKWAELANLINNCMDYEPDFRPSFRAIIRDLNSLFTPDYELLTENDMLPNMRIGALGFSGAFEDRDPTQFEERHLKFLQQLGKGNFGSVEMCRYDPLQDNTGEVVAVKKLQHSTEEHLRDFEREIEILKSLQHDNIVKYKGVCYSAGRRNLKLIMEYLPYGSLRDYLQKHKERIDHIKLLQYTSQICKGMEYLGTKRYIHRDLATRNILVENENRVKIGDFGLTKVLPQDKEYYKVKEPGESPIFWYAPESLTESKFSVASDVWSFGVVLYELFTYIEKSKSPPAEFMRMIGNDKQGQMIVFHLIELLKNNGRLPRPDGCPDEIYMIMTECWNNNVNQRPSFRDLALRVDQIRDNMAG

Structure (SMILES)	IC50 (A-431)	IC50 [2]	IC50 [4]	IC50 (A549)	IC50 (Vero)	IC50 (HEL 92.1.7)	IC50 (TF-1)	Ratio IC50 [5]	also measured
Cc1cn(-c2cc(NC(=O)c3ccc(Nc4nc(-c5cccnc5)cs4)c(C)c3)cc(C(F)(F)F)c2)cn1	–	–	–	–	–	–	–	–	IC50 [1]: 0.138 µM
CNc1nc(C)c(C(=O)/C=C/c2ccc(O)cc2)s1	8.04 µM	0.0339 µM	0.0337 µM	16.3 µM	> 100 µM	–	–	–	Ratio IC50 [3]: 2
CNc1nc(C)c(C(=O)/C=C/c2cccs2)s1	28.5 µM	–	–	62.1 µM	> 100 µM	–	–	–	–
CNc1nc(C)c(C(=O)/C=C/c2ccsc2)s1	–	0.0176 µM	0.144 µM	–	–	9.96 µM	32 µM	2	–
CNc1nc(C)c(C(=O)/C=C/c2nccs2)s1	–	0.0203 µM	0.256 µM	–	> 100 µM	6.89 µM	30.2 µM	2	–
O=C(Cc1csc2nc3ccccc3n12)Nc1ccccc1O	–	–	–	–	–	–	–	–	IC50 [6]: 0.055 µM
